Most compounds without a hit are left out; they make up all but 2.3% or so of the library.
TAAR1 antagonist = human TAAR1 antagonists, primary screen, Fluo-8 calcium fluorescence, CHO RD-HGA16 cells; antagonist; actives 1.5% (n = 360,000); AID 624466, 2012; inhibition, % at 3 µM; Trace amine-associated receptor 1 (Homo sapiens), Q96RJ0;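 active = inhibition above a per-plate cutoff, the mean inhibition of test compounds on that plate plus 3 SD, cut at about 49% in these data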;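 note: 0% = DMSO plus EC80 beta-PEA response and 100% = DMSO alone without agonist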
Target sequence (Q96RJ0 whole entry, looked up): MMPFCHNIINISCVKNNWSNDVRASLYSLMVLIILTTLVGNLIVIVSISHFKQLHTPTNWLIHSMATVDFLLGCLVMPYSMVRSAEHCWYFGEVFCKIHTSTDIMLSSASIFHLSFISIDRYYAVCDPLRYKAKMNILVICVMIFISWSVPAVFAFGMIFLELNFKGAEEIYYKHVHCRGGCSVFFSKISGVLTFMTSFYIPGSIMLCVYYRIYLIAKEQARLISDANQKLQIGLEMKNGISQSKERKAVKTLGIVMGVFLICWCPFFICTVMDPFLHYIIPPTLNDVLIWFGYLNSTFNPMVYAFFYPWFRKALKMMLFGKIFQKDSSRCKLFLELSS
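Assay system: RD-HGA16 CHO cells with stable hTAAR1 and Gα16 / Reagent: EC80 β-phenethylamine stimulus / Doses: 3 µM, single point / Timing: dye loading 75 min at 37 °C, then 30 min room temperature / Measured by: Fluo-8 intracellular calcium dye fluorescence, real-time kinetic reads / Controls: vehicle wells and EC80 agonist wells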
OXTR agonist = human OXTR agonists, primary screen, fluorescence, CHO-OTR cells, Fluo-8 calcium; Oxytocin receptor (Homo sapiens), P30559; Fluo-8 calcium fluorescence; normalized: DMSO 0%, oxytocin 100%; activation, % at 3 µM; actives 0.32% (n = 320,000);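 active = activation above the mean of all tested compounds plus 3 SD, cutoff set per screening run, cut at about 20% in these data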;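 note: peak over basal fluorescence ratio from a 100 s FLIPR kinetic read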
Target sequence (P30559 whole entry, looked up): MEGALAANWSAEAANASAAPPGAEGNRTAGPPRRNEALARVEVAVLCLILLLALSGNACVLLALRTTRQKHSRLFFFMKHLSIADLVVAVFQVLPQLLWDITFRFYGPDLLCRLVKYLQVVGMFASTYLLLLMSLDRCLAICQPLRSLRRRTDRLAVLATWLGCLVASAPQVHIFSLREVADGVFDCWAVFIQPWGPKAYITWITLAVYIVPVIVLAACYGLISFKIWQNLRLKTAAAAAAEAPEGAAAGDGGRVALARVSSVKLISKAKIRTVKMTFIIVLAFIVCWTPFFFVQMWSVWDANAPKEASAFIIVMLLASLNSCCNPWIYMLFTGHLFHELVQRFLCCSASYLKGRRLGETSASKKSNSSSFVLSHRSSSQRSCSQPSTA
V1R ag counter = agonists of human V1a receptor, primary screen, counter-screen for OXTR agonist project, fluorescence, CHO-V1R cells | Vasopressin V1a receptor (Homo sapiens), P37288 | Fluo-8 calcium fluorescence, agonist mode; 0% DMSO, 100% 3 nM vasopressin | activation, % at 3 µM | actives 0.25% (n = 320,000) | AID 2797, 2010;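 active = activation above the mean activation of all tested compounds plus 3 SD, per screening run, cut at about 20% in these data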;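 note: signal is peak over basal fluorescence ratio across a 100 second FLIPR read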
OXTR potentiate = human OXTR potentiators, primary screen, fluorescence, CHO-OTR cells, Fluo-8 calcium. Oxytocin receptor (Homo sapiens), P30559. Fluo-8 calcium fluorescence, potentiator mode; 0% = oxytocin EC15, 100% = EC100. activation, % at 3 µM. actives 0.061% (n = 320,000). AID 2445, 2010;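 active = activation above that plate's cutoff, the mean activation of tested compounds plus 3 SD, cut at about 6.6% in these data, passing the limit was not always enough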;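 note: 100% uses oxytocin at 75 nM as the full agonist control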
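Assay system: CHO-OTR cells, human receptor / Also added: oxytocin at about EC15, sub-maximal agonist stimulus / Dosing: single dose, 3.0 µM nominal final compound concentration / Incubation: 6 min pre-incubation, 100 s read / Technique: Fluo-8 calcium dye fluorescence / Read-out: % activation vs EC15 and EC100 oxytocin / Benchmarks: EC15 oxytocin low, 75 nM oxytocin high / Replicates: singlicate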
TAAR1 agonist = human TAAR1 agonists, primary screen, Fluo-8 calcium fluorescence, CHO RD-HGA16 cells | activation, % at 3 µM | vehicle wells 0%, saturating PEA agonist 100% | AID 624467, 2012 | actives 0.99% (n = 360,000) | Trace amine-associated receptor 1 (Homo sapiens), Q96RJ0;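 active = activation above the mean activation of all test compounds in the run plus 3 SD, cut at about 38% in these data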
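System: CHO-derived RD-HGA16 cells with stable Gα16 and human TAAR1 / Times: 17-24 h plating, Fluo-8 75 min 37 °C, 30 min RT / Technique: calcium-sensitive Fluo-8 signal, excitation 470-495, emission 515-575 nm / Measure: % activation relative to PEA EC100 response / Benchmarks: DMSO and PEA EC100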
TAAR1 ag confirm = human TAAR1 agonists, retest of hits, confirmation, Fluo-8 calcium fluorescence, CHO RD-HGA16 cells; shares compounds with TAAR1 agonist; scaled: DMSO 0%, maximal phenethylamine 100%; activation, % at 3 µM; actives 82% (n = 2,400); AID 651783, 2012;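 active = activation above a cutoff set at the run's mean compound activation plus 3 SD, cut at about 39% in these data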
Ga16 nonsel ag = nonselective calcium mobilization agonists, CHO-Ga16 cells, counter-screen for hTAAR1 agonist project, cell-based, fluorescence, CHO-Ga16 parental line | shares compounds with TAAR1 agonist | Fluo-8 calcium fluorescence; normalized to maximal ATP response, DMSO zero | activation, % at 3 µM | actives 50% (n = 2,400) | AID 651787, 2012;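 active = activation above the run cutoff, the mean activation over all tested wells plus 3 SD, cut at about 12% in these data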;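 note: 0% = DMSO wells and 100% = maximal ATP response on the peak over basal ratio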
TAAR1 desensitize = TAAR1 desensitization by agonist hits, confirmation, counter-screen for TAAR1 agonist project, cell-based, fluorescence, tachyphylaxis. actives 46% (n = 2,400). inhibition, % at 3 µM. AID 651951, 2012. CHO RD-HGA16 hTAAR1, Fluo-8 calcium, beta-PEA response inhibition. shares compounds with TAAR1 agonist;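 active = inhibition above the run cutoff, the mean inhibition of all test compounds plus 3 SD, cut at about 49% in these data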;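 note: beta-PEA stimulus applied at its EC80; loss of beta-PEA calcium signal after compound pretreatment read as receptor desensitization; 0% = DMSO with beta-PEA at EC80 and 100% = DMSO alone without agonist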
Ga16 nonsel ant = inhibition of ATP-evoked calcium response in CHO-Ga16 cells, counter-screen for TAAR1 agonist project, cell-based, fluorescence. shares compounds with TAAR1 agonist. CHO-Ga16 ATP-induced calcium, Fluo-8 fluorescence. inhibition, % at 3 µM. actives 39% (n = 2,400);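 active = inhibition above the plate's mean compound inhibition plus 3 SD, computed per plate, cut at about 22% in these data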;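 note: 0% = EC80 ATP with DMSO and 100% = DMSO wells without ATP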
* marks the source's active call; other numbers are inactive results; . = no result given.

SMILES	TAAR1 antagonist	OXTR agonist	V1R ag counter	OXTR potentiate	TAAR1 agonist	TAAR1 ag confirm	Ga16 nonsel ag	TAAR1 desensitize	Ga16 nonsel ant
COc1ccc(CC(N)c2csc(NC(=O)c3cccc(OC(F)(F)F)c3)n2)cc1 (configuration not stated)	41.0	.	.	.	36.3	.	.	.	.
O=C(O)C1C2CCC(C2)C1C(=O)NCCC1=CCCCC1 (configuration not stated)	85.4*	0.8	0.7	-4.8	79.8*	94.5*	3.7	77.1*	0.5
Cn1cccc1/C=N/n1c(-c2ccc(Cl)cc2Cl)n[nH]c1=S	29.0	25.8*	21.1*	-23.4	62.3*	52.6*	26.2*	25.9	23.9*
COc1ccccc1N1CCN(Cc2cn[nH]c2-c2ccc(F)cc2)CC1	-0.5	13.0	14.2	2.5	121.5*	122.8*	80.0*	48.0	5.7
Cc1ccc(NC(=O)N2CCc3ccccc3C2)cc1	8.0	-1.7	-0.7	-0.9	68.0*	42.8*	0.5	5.4	1.5
CCCc1cnc(Nc2nc(C(N)Cc3ccc(C(F)(F)F)cc3)cs2)nc1 (configuration not stated)	34.0	.	.	.	68.3*	79.6*	63.0*	54.5*	59.4*
COCC(=O)N(C)[C@H]1C[C@H]2c3[nH]c4c(-c5ccccc5)cccc4c3CCN2C(=O)[C@H]1[C@H](C)O	19.5	.	.	.	3.5	.	.	.	.
O=C(O)COc1ccc(NC(=O)c2ccc3c(c2)C(=O)N(Cc2ccccc2)C3=O)cc1	-5.0	-0.4	0.0	-3.3	2.1	.	.	.	.
CCN1C(=O)/C(=C/C=C2\N(CC)c3cc(S(=O)(=O)N(C)C)ccc3N2c2ccccc2)SC1=S	36.3	18.7	18.7	-7.5	61.8*	48.4*	56.4*	71.9*	77.6*
O=C(C[C@H]1C(=O)N(CCc2ccccc2)C[C@@H]1c1ccccc1)Nc1ccccc1	47.6	.	.	.	73.4*	77.1*	-0.2	47.8	14.0
Oc1cc2c(c(Cl)c1O)CCNCC2c1ccccc1 (configuration not stated)	-10.5	2.0	0.4	-3.5	44.0*	73.5*	2.9	57.3*	10.2
O=C(CCc1ccccc1)NC1(Cc2ccccc2)CCN(CCc2cccs2)C1=O (configuration not stated)	22.4	-1.0	-1.5	0.2	22.8	.	.	.	.
CCCn1c(SCC(=O)N2CCOCC2)nnc1-c1ccncc1	-6.4	1.6	0.6	5.7	2.0	.	.	.	.
CCOc1ccc(NS(=O)(=O)c2ccc(C(=O)N3CC(C)OC(C)C3)cc2)cc1 (configuration not stated)	78.7*	58.2*	51.2*	-12.8	129.8*	119.4*	91.4*	79.3*	40.2*
C[C@H](NC(=O)c1nc[nH]c1C(=O)N[C@@H](CCCCNC(=O)OC(C)(C)C)C(=O)OC(C)(C)C)C(=O)OCc1ccccc1	16.1	-1.4	-0.8	-14.1	0.8	.	.	.	.
Cn1c(CN2CCCC2)nc2cc(NS(=O)(=O)c3ccc(Cl)cc3)ccc21	8.3	19.4	16.6	-7.4	69.5*	93.0*	29.7*	22.1	7.5
CC1=NN(C(N)=S)C(=O)C1N=Nc1c(C)cc(C)cc1C (configuration not stated)	-7.4	-1.8	-1.6	-9.7	3.2	.	.	.	.
O=C(CC1C(=O)NCCN1Cc1ccccn1)NCCc1ccccc1F (configuration not stated)	41.0	0.8	0.7	-9.5	77.8*	96.5*	8.4	72.3*	-2.9
COc1ccc(C(CCNC(C)c2ccccc2)c2ccc(F)cc2)cc1 (configuration not stated)	15.4	13.6	5.0	-15.1	51.0*	66.0*	35.3*	37.8	33.8*
COc1ccc(Br)cc1/C=N/NC(=O)c1ccc2nc[nH]c2c1	2.7	0.6	2.0	-2.7	1.2	.	.	.	.
O=C(NCC(=O)N(c1ccc(F)cc1)C(C(=O)NCC1CCCO1)c1ccccc1)c1ccco1 (configuration not stated)	24.8	-0.3	0.1	-12.0	8.6	.	.	.	.
COc1cc(/C=N/NC(=O)c2cccnc2)ccc1OS(=O)(=O)c1ccc(C)cc1	30.4	1.0	0.9	-10.5	11.8	.	.	.	.
c1ccc(C2(CN3CCNC[C@H]3Cc3cccc4ccccc34)CC2)cc1	1.6	7.6	2.4	-6.8	43.9*	47.3*	18.6*	23.8	26.2*
COc1ccc(NC(=O)N(C)C[C@H]2Oc3c(NC(=O)C4CCCCC4)cccc3C(=O)N([C@H](C)CO)C[C@@H]2C)cc1	-12.8	0.0	-0.3	-1.9	0.1	.	.	.	.
O=C(COC(=O)/C=C/c1cccc(C(F)(F)F)c1)NCc1cccs1	66.5*	-1.5	0.6	-6.7	78.9*	65.7*	43.9*	44.9	19.4
SMILES	TAAR1 antagonist	OXTR agonist	V1R ag counter	OXTR potentiate	TAAR1 agonist	TAAR1 ag confirm	Ga16 nonsel ag	TAAR1 desensitize	Ga16 nonsel ant
CCOC(=O)c1ccc(NC(=S)N2CCSC2c2ccc(Br)cc2)cc1 (configuration not stated)	103.3*	47.6*	37.3*	-14.3	138.2*	129.7*	92.7*	101.6*	84.7*
C=CCn1c(=O)[nH]c2nc3cc(N=CN(C)C)c(C)cc3nc2c1=O	30.6	16.6	12.7	-9.2	90.0*	13.2	45.2*	10.8	23.4*
CCOc1ccc(NS(=O)(=O)c2ccc(C(=O)NCC(c3ccco3)N3CCCC3)cc2)cc1 (configuration not stated)	28.1	34.7*	23.0*	-11.6	65.1*	82.8*	39.1*	44.0	28.6*
O=C(Nc1nccs1)c1ccc2sc([C@H]3C[C@H](O)[C@@H](CO)O3)nc2c1	-3.8	.	.	.	3.2	.	.	.	.
Cc1nn(C)cc1S(=O)(=O)N1CCN(c2ccccc2)CC1	-36.2	0.7	1.5	-2.7	0.1	.	.	.	.
O=S1(=O)CC(N2CCCCC2)CN1Cc1cn(Cc2ccc(F)cc2)nn1 (configuration not stated)	-27.0	.	.	.	1.8	.	.	.	.

Assay outcomes: PubChem BioAssay, The Scripps Research Institute Molecular Screening Center
